In brackets after ≈: the same amount, converted by molar mass.
Columns and labels:
[1] = Solubility at pH 5.0; assay type: physicochemical; settings: buffer
[2] = AUC in rat at 2 mg/kg, po; assay type: ADME, organism-based; parameters: dose 2 mg/kg, route oral; settings: plasma
[3] = Plasma concentration in cynomolgus monkey at 0.4 mg/kg, po after 2 hrs; assay type: ADME, organism-based, Macaca fascicularis; parameters: dose 0.4 mg/kg, route oral
Outline: (§1)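 Cynomolgus monkeys were given single oral doses of 0.4, 2 or 10 mg/kg in 1% methylcellulose plus 1% Tween 80 in sterile water, with 3 animals per dose group and a vehicle group of 4. Plasma and mesenteric fat were collected 2 h post-dose. Compound level in each matrix was measured by LC/MS/MS.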

[4] = Plasma concentration in cynomolgus monkey at 2 mg/kg, po after 2 hrs; assay type: ADME, organism-based, Macaca fascicularis; parameters: dose 2 mg/kg, route oral; outline: as §1
[5] = Plasma concentration in cynomolgus monkey at 10 mg/kg, po after 2 hrs; assay type: ADME, organism-based, Macaca fascicularis; parameters: dose 10 mg/kg, route oral; outline: as §1
[6] = Drug level in mesenteric fat tissue of cynomolgus monkey at 0.4 mg/kg, po after 2 hrs; assay type: ADME, organism-based, Macaca fascicularis, Adipose tissue; parameters: dose 0.4 mg/kg, route oral; settings: read-out: Drug uptake; outline: as §1
[7] = Drug level in mesenteric fat tissue of cynomolgus monkey at 2 mg/kg, po after 2 hrs; assay type: ADME, organism-based, Macaca fascicularis, Adipose tissue; parameters: dose 2 mg/kg, route oral; settings: read-out: Drug uptake; outline: as §1
[8] = Drug level in mesenteric fat tissue of cynomolgus monkey at 10 mg/kg, po after 2 hrs; assay type: ADME, organism-based, Macaca fascicularis, Adipose tissue; parameters: dose 10 mg/kg, route oral; settings: read-out: Drug uptake; outline: as §1
[9] = Metabolic stability in rat liver S9 fraction assessed as compound remaining after 60 mins; assay type: ADME, subcellular; settings: read-out: Activity
[10] = Oral bioavailability in rat; assay type: ADME, organism-based; settings: in vivo
[11] = Clearance in rat; assay type: ADME, organism-based; settings: in vivo
Cytochrome P450 3A4 = Cytochrome P450 3A4 (Homo sapiens, UniProt P08684)
Chain of Cytochrome P450 3A4 (P08684 whole entry): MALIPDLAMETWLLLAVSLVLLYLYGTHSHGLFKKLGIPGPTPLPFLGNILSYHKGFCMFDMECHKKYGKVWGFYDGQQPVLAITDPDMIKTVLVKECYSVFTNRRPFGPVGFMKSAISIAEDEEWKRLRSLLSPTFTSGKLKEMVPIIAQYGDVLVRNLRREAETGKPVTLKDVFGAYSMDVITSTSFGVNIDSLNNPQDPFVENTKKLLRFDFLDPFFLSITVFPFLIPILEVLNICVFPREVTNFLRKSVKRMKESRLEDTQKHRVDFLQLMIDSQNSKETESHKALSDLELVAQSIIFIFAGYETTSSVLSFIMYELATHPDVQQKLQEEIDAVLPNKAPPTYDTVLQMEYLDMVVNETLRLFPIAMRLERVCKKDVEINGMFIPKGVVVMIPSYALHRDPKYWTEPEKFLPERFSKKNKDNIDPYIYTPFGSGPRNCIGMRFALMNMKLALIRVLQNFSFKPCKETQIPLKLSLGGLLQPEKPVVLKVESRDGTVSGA

[12] = target: Voltage-gated inwardly rectifying potassium channel KCNH2 (Homo sapiens, UniProt Q12809)
Chain of Voltage-gated inwardly rectifying potassium channel KCNH2 (Q12809 whole entry): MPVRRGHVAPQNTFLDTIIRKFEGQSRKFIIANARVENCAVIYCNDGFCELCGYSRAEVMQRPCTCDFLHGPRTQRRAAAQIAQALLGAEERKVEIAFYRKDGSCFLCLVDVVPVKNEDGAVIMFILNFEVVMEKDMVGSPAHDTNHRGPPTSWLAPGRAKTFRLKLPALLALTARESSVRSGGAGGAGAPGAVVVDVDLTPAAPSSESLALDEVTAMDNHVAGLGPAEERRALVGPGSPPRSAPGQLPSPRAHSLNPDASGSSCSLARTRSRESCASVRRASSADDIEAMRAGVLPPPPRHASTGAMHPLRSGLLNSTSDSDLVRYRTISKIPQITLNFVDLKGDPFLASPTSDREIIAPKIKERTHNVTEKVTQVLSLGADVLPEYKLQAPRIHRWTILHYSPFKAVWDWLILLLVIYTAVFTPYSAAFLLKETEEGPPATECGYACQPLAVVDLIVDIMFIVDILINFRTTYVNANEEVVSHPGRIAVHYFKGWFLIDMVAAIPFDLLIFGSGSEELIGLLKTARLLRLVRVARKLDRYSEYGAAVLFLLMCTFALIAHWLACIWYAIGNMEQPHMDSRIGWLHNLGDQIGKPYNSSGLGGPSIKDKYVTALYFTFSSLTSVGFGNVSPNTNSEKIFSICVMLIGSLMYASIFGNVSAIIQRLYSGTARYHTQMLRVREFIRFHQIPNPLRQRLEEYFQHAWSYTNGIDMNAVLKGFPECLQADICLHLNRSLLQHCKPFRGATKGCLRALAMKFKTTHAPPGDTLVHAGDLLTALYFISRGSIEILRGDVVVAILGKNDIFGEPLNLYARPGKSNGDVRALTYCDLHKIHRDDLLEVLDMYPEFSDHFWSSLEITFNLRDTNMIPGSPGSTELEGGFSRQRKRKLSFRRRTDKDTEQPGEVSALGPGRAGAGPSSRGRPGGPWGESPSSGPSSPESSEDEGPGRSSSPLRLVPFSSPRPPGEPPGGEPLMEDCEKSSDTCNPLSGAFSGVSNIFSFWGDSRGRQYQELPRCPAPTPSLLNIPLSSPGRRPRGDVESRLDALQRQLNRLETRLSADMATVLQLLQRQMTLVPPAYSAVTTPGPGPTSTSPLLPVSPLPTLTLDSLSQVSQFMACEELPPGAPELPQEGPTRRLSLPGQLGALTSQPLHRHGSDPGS

Row | Structure (SMILES) | solubility [1] [µg/mL] | remaining at 1 h [9] [%] | further results
1 | CC(C)(C)c1ccc(S(=O)(=O)N2CCN(c3ccc([N+](=O)[O-])cc3)CC2)cc1 | 0.5 (≈ 1.24 µM) | – | AUC [2]: 29.8 ng·h/mL
2 | C[C@@H]1CN(c2ccc([N+](=O)[O-])cc2)CCN1S(=O)(=O)c1ccc(C(C)(C)C)cc1 | 1.8 (≈ 4.31 µM) | – | –
3 | C[C@@H]1CN(CC2(C(N)=O)CC2)CCN1S(=O)(=O)c1ccc([C@](C)(O)C(F)(F)F)cc1 | – | – | AUC [2]: 638 ng·h/mL; concentration at 2 h [3]: 29 nM; concentration at 2 h [4]: 349 nM; concentration at 2 h [5]: 503 nM; concentration at 2 h [6]: 105 nM; concentration at 2 h [7]: 2780 nM; concentration at 2 h [8]: 40700 nM
4 | CC(c1ccncc1)N1CCN(S(=O)(=O)c2ccc(C(C)(C)C)cc2)[C@H](C)C1 (stereo not given in full) | 20.8 (≈ 51.8 µM) | – | –
5 | C[C@@H]1CN(CCc2ccncc2)CCN1S(=O)(=O)c1ccc(C(C)(O)C(F)(F)F)cc1 (stereo not given in full) | – | 59 | –
6 | C[C@@H]1CN(Cc2ccnc3ccccc23)CCN1S(=O)(=O)c1ccc(C(C)(C)C)cc1 | 1 (≈ 2.29 µM) | – | –
7 | C[C@@H]1CN(CCCc2ccncc2)CCN1S(=O)(=O)c1ccc(C(C)(C)C)cc1 | 39 (≈ 93.8 µM) | – | –
8 | C[C@@H]1CN(Cc2ccncc2)CCN1S(=O)(=O)c1ccc(C(C)(C)C)cc1 | 18.1 (≈ 46.7 µM) | – | –
9 | C[C@@H]1CN(CCc2ccccn2)CCN1S(=O)(=O)c1ccc(C(C)(O)C(F)(F)F)cc1 (stereo not given in full) | – | 28 | –
10 | C[C@@H]1CN(CC(F)(F)c2cccnc2)CCN1S(=O)(=O)c1ccc(C(C)(O)C(F)(F)F)cc1 (stereo not given in full) | – | 46 | –
11 | C[C@@H]1CN(CC2(c3cccnc3)CCC2)CCN1S(=O)(=O)c1ccc(C(C)(O)C(F)(F)F)cc1 (stereo not given in full) | – | 61 | –
12 | C[C@@H]1CN(CC2(c3ccncc3)CCCC2)CCN1S(=O)(=O)c1ccc(C(C)(O)C(F)(F)F)cc1 (stereo not given in full) | – | 43 | –
13 | C[C@@H]1CN(CC2(c3ccncc3)CCC2)CCN1S(=O)(=O)c1ccc(C(C)(O)C(F)(F)F)cc1 (stereo not given in full) | – | 54 | –
14 | C[C@@H]1CN(CC2(c3cccnc3)CCCC2)CCN1S(=O)(=O)c1ccc(C(C)(O)C(F)(F)F)cc1 (stereo not given in full) | – | 60 | –
15 | C[C@@H]1CN(CC(F)(F)c2ccncc2)CCN1S(=O)(=O)c1ccc(C(C)(O)C(F)(F)F)cc1 (stereo not given in full) | – | 40 | –
16 | C[C@@H]1CN(CCc2ccncc2)CCN1S(=O)(=O)c1ccc(C(C)(C)C)cc1 | 21.8 (≈ 54.3 µM) | – | –
17 | C[C@@H]1CN(CC2(c3cccnc3)CC2)CCN1S(=O)(=O)c1ccc(C(C)(O)C(F)(F)F)cc1 (stereo not given in full) | – | 50 | –
18 | C[C@@H]1CN(CC2(c3ccncc3)CC2)CCN1S(=O)(=O)c1ccc(C(C)(O)C(F)(F)F)cc1 (stereo not given in full) | – | 80 | bioavailability [10]: 60%; clearance [11]: 35 mL/min/kg; IC50 (Cytochrome P450 3A4): 1700 nM; IC50 [12]: 440 nM
19 | C[C@@H]1CN(CCc2cccnc2)CCN1S(=O)(=O)c1ccc(C(C)(O)C(F)(F)F)cc1 (stereo not given in full) | – | 67 | –
